Screening results as filed in PubChem BioAssay.
FLuc act counter: FLuc activators, initial screening, artefact control for FLuc-dependent activation tests, biochemical, ATPlite luminescence; Luciferin 4-monooxygenase (Photinus pyralis), P08659; ATPlite luciferase biochemical, 10 min; 0 = ATP-free wells, 1 = DMSO control; activation factor at 10 µM; 200,000 tested, under 10 active; AID 1027, 2008;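 active means luciferase activation factor, scaled between plate controls, of at least 2 with compound at 10 µM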
Target sequence (P08659 whole entry, looked up): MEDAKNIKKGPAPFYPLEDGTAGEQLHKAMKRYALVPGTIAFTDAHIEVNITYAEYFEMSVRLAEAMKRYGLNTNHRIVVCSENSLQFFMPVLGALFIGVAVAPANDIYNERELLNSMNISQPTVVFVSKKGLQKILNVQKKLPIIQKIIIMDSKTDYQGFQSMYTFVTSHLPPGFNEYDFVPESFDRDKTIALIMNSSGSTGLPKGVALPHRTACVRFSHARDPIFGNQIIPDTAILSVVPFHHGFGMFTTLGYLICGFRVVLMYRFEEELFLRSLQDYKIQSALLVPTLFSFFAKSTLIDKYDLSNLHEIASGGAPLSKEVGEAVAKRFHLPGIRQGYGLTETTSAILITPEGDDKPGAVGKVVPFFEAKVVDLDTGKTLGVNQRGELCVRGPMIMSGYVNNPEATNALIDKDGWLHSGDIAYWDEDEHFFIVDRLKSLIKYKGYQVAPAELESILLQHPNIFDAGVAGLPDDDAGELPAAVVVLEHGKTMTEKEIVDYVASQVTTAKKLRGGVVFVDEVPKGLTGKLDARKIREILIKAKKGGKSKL
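Material: Luciferase/luciferin reagent mix | Doses: Test compounds dosed from 2 mM stocks in 100% DMSO | Timing: 10 min incubation after luciferase reagent addition, room temperature | Measured by: Luminescence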
TRAIL sens C8: viability loss with TRAIL in NB7+C8 cells, primary screen, TRAIL sensitizer project, cell-based, ATPlite luminescence; inhibition (viability loss, TRAIL sensitization), % at 10 µM; hit rate 1% among 360,000; AID 624354, 2012;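 active means compounds causing at least 50% loss of cell viability in the single-dose screen, relative to plate controls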
PPC-1+TRAIL kill: compounds killing PPC-1 cancer cells with TRAIL present, primary screen, TRAIL potentiator project, ATPLite luminescence, uHTS. PPC-1 cells + TRAIL, ATPLite viability luminescence. cell killing (% activity), % at 4 µM or 5 µM. hit rate 0.41% among 220,000;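 active means cell killing above 50% in the first pass at 4 µM, then a duplicate retest at 5 µM averaging 50% or more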;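 further: plate controls were cells with TRAIL plus DMSO for no effect and medium-only wells lacking cells for full effect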
FLuc inhib CS: firefly luciferase enzyme inhibitors, primary screen, artefact control for luciferase-based inhibitor screens, biochemical, luminescence, ATPLite; inhibition, % at 10 µM; 10 min; hit rate 1.5% among 200,000; AID 1006, 2008;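 active means inhibition above about 50% when tested at 10 µM, limit read from the data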
* hit, by the source's call; . = no result shown. Hits are enriched below; roughly 1.6% of the tested compounds scored in any of these assays.

SMILES | FLuc act counter | TRAIL sens C8 | PPC-1+TRAIL kill | FLuc inhib CS
CCOC(=O)N1CCC(Nc2c(-c3ccc(C)c(C)c3)c(=O)c2=O)CC1 | 1.1 | 58.0* | -1.6 | -8.5
O=C(Cc1ccc([N+](=O)[O-])cc1)N1N=C(c2ccncc2)CC1(O)C(F)(F)F (configuration not stated) | 1 | -2.4 | 13.5 | 0.9
O=C(CN1CCCCC1)NC(=O)NC1CCCC1 | 1 | -3.1 | 25.8 | -0.4
C/C(CC(=O)Nc1ccc(N(C)C)cc1)=N\NC(=O)c1ccc([N+](=O)[O-])cc1 | . | 9.6 | . | .
Cc1ccn2c(=O)nc(SCC(=O)c3ccc(Cl)cc3)nc2c1 | . | 10.5 | . | .
C=CCn1c(O)c(/C=C2\C=NN=C2c2ccccc2)sc1=S | . | 8.4 | 6.8 | .
O=C(N/N=C/c1ccccc1O)c1cccc(C(F)(F)F)c1 | 1 | 20.9 | 52.5* | -2.0
CCC(C)c1ccc(OCC(=O)Nc2ccc3c(c2)C(=O)NC3=O)cc1 (configuration not stated) | . | 4.2 | . | .
CC(C)Cn1c(=O)c2c(nc3n2CC(C)CN3Cc2ccccc2)n(C)c1=O (configuration not stated) | . | 18.4 | . | .
O=C(N/N=C/c1ccc([N+](=O)[O-])o1)c1cc(-c2ccc(-c3ccccc3)cc2)nc2ccccc12 | 0.1 | 86.5* | 79.9* | 93.4*
O=C(c1ccco1)n1c(=S)nc2ccccn21 | 0.3 | 36.4 | 16.3 | 68.4*
Cc1cc2[nH]c3ccccc3c2c(C)n1 | 1.1 | 5.3 | -6.8 | -6.9
Cc1cc(C(=O)COC(=O)c2ccc(Br)o2)c(C)n1C | 0.7 | 3.5 | 12.0 | 28.3
Cc1ccccc1NC1=C/C(=N\S(=O)(=O)c2cccs2)c2ccccc2C1=O | 1 | 90.0* | 25.7 | 1.3
CN(C)c1cccc(-c2nnc(SCCCC#N)o2)c1 | 0.4 | 14.4 | 20.1 | 55.5*
CN(c1ccccc1)S(=O)(=O)c1cccc(NC(=O)c2ccc(Cl)c([N+](=O)[O-])c2)c1 | . | 21.4 | . | .
COC(=O)c1sc(NC(=S)NC(=O)c2cccc(C)c2)nc1C | 0.5 | 50.6* | 12.6 | 49.5
O=C(NCCC(F)(F)F)c1cccc2c(-c3ccc(F)c(F)c3)coc12 | . | -15.5 | . | .
O=C(Nc1ccc2c(c1)OCO2)c1cnn2c(C(F)(F)F)cc(-c3ccco3)nc12 | 1 | -4.1 | 13.5 | -2.4
CSc1ccc(/C=C/C(=O)c2c(O)cc(C)oc2=O)cc1 | . | 63.8* | . | .
Cc1cccc(Cn2nnc3c2C(=O)c2ccccc2C3=O)c1 | 1.1 | 51.0* | 33.4 | -7.6
CCCSc1ccc([C@@H]2[C@@H]3C(=O)N(C)C(=O)[C@@H]3[C@]3(C(=O)OC)CCCN23)cc1OC | . | -6.7 | . | .
O=C(Nc1cc(S(=O)(=O)N2CCOCC2)ccc1N1CCOCC1)c1ccccc1[N+](=O)[O-] | . | -5.3 | . | .
Nc1ccc(C(=O)CC(=O)Nc2ccc(Cl)cc2)cc1 | . | -8.7 | . | .
Cc1cccc(C(=O)OCC(=O)NCCN2C(=O)CSC2=O)c1[N+](=O)[O-] | . | 13.3 | . | .
SMILES | FLuc act counter | TRAIL sens C8 | PPC-1+TRAIL kill | FLuc inhib CS
O=C(Nc1ccc2nc(-c3ccco3)[nH]c2c1)c1ccco1 | 0.2 | 46.5 | 39.0 | 80.2*
COc1ccc(C2=NOC(C(=O)N(C)Cc3ccccc3)C2)cc1 (configuration not stated) | 1 | 1.8 | 7.6 | -4.6
CC1Oc2cc3oc4c(O)c(O)ccc4c(=O)c3c(O)c2C1(C)C (configuration not stated) | . | 52.7* | . | .
COc1ccc(-c2csc(C)n2)cc1OC | 1 | -33.6 | 9.2 | -3.4
Cc1ccc(N2CS(=O)(=O)/C(=C/N(C)C)C2=O)cc1 | 0.4 | 24.8 | 46.7 | 56.6*
O=C(NCc1ccccn1)c1cccc(S(=O)(=O)N2CCCCC2)c1 | . | -10.8 | . | .
c1cn2c(NC3CCCC3)c(-c3ccc(N4CCOCC4)cc3)nc2cn1 | 0.2 | -20.7 | 41.8 | 81.1*
O=C(Nc1ccc(-n2cnnn2)cc1)c1cn2ccccc2n1 | . | 33.6 | 23.5 | .
CCN(CC)S(=O)(=O)c1cc(NC(=O)Cn2ncc(Cl)c(Cl)c2=O)ccc1C | . | 62.1* | 17.1 | .
CCc1ccc(CNC(=O)Cc2ccc(NC(=O)C3=C(C)OCCS3)cc2)cc1 | . | 52.8* | . | .
Cc1cccc(Cn2cnc3c(nnn3Cc3ccccc3F)c2=O)c1 | 1.1 | -8.5 | 1.7 | -9.9
CCOc1ccc(C(=O)O/N=C(\N)c2ccccn2)cc1 | . | 92.6* | . | .
CC1CCc2sc(-c3n[nH]c(=S)o3)cc2C1 (configuration not stated) | 0.4 | 16.8 | 31.8 | 57.0*
Cc1ccc(NC(=S)c2nc3ccccc3s2)cc1 | 0.3 | 43.9* | 26.2 | 65.8*
Cc1nc(-c2ccccc2)sc1-c1ccn[nH]1 | 0.3 | 34.2 | 26.9 | 69.7*
Cc1cccc(OCC(=O)O/N=C(\N)c2ccccn2)c1 | 0.9 | 1.1 | 8.1 | 5.5
Cc1cc(C)c(NC(=O)CCN2C(=O)c3ccccc3S2(=O)=O)c(C)c1 | . | 0.0 | . | .
CCCC(=O)Nc1cccc(-c2nc3ccccc3c(=O)o2)c1 | 0.5 | 40.5 | 29.4 | 53.6*
CC(=O)Nc1cccc(NC(=O)Nc2ccc(C(C)=O)cc2)c1 | 0.7 | 13.8 | 18.6 | 28.8
CC(C)Cc1nc2oc3c(NCCCN4CCOCC4)ncnc3c2c2c1CCC2 | 1.1 | 17.5 | 18.3 | -7.4
O=C(Nc1nc2ccc(S(=O)(=O)N3CCCCC3)cc2s1)c1cccnc1 | 1 | -17.7 | 7.6 | -4.5
COc1cc(OC)cc(C(=O)N2CCN(C3CCC(C)CC3)CC2)c1 (configuration not stated) | . | -3.2 | . | .
CC[C@H](C)[C@@H]1OC(=O)[C@@H](C)[C@@H](CC)NC(=O)[C@H](C)N(C)C(=O)C(C)(C)C(=O)C(C)NC(=O)[C@H](Cc2ccccc2)N(C)C(=O)[C@H](C(C)C)N(C)C(=O)CNC(=O)[C@H](CC(C)C)N(C)C(=O)CNC1=O (some centres not stated) | . | 59.6* | . | .
COc1ccc2cc(C(=O)NCc3ccccc3CN3CCCC3)ccc2c1 | . | 12.0 | . | .
CCCn1c(CN2CCN(C(=O)c3ccco3)CC2)nc2cc(S(=O)(=O)N(C)C)ccc21 | . | -1.1 | . | .
SMILES | FLuc act counter | TRAIL sens C8 | PPC-1+TRAIL kill | FLuc inhib CS
CC(=O)c1sc(NC(=O)c2cccc(C)c2)nc1C | 0.5 | 25.1 | 18.0 | 50.6*
Cc1ccc(CSc2nnc([C@@H]3CCCN3C(=O)OC(C)(C)C)o2)cc1 | . | -0.9 | -7.3 | .
CC(/C=N/NC(=O)c1cccnc1)=C\c1ccccc1 | 0.4 | 16.0 | 36.9 | 64.8*
COC(=O)c1ccc2nc(-c3ccc(S(C)(=O)=O)cc3)cn2c1 | 0.9 | 12.0 | 4.2 | 10.0
N#Cc1cnn(-c2nc3sc4c(c3c(=O)[nH]2)CCCC4)c1N | 0.4 | 41.8 | 36.1 | 59.6*
CCCn1c(O)c(/C=C2\C=NN=C2c2ccccc2)sc1=S | 1 | 76.4* | -1.1 | -4.0
